# GPR7 antag: antagonists of human GPR7 (neuropeptides B/W receptor 1) | GPR7-expressing cells, fluorescence antagonist assay | inhibition, % at 4.4 µM | actives 1.1% (n = 290,000) | AID 1861; in the data active means inhibition above about 16%, passing the limit was not always enough;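 further: cells stimulated with the agonist NPW; 0% = agonist with vehicle and 100% = vehicle without agonist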
# GalR3 antagonist: human GalR3 antagonism | HEK293 GalR3-CNG cAMP membrane potential fluorescence; galR3 body fused to GalR1 C-terminus | AID 651719 | actives 0.44% (n = 360,000) | inhibition, % at 3 µM;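 active means inhibition above the screen-wide average plus 3 SD, cut at about 13% in these data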;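 further: forskolin and galanin both at EC90 stimulate the cells; cAMP rise reported by CNG channel membrane potential dye signal; 0% = forskolin plus galanin with DMSO and 100% = forskolin alone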
# Target sequence (O60755 1-299 limits assumed): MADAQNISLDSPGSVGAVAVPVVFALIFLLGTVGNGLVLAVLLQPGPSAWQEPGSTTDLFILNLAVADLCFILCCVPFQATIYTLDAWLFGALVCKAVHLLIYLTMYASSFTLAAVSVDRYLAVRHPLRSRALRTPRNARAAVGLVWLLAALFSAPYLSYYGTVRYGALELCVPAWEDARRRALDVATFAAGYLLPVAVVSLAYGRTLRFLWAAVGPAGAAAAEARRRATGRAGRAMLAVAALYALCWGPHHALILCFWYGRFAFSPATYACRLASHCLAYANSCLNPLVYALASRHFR
# CHO parental Ca: counter-screen for OX1R antagonists: effect in parental CHO cells | inhibition, % at 5.6 µM | AID 463079 | parental CHO-K1, ATP-induced calcium, Fluo-8 fluorescence | actives 0.63% (n = 330,000);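 active means inhibition above that plate's mean sample inhibition plus 3 SD, cut at about 26% in these data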;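 further: 0% = ATP-challenged DMSO wells and 100% = DMSO wells without ATP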
#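 Measured by: calcium-sensitive Fluo-8 fluorescence / Test system: CHO parental line / Controls: ATP-challenged DMSO wells low, unchallenged DMSO wells high / Measure: % inhibition / Compound: single nominal dose of 5.6 µM per compound / Replicates: single well per compound, no replicates / Reagent: ATP as calcium-mobilizing challenge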
# OX1R antag-1: antagonists of human orexin 1 receptor (OX1R); O43613; OX1R-expressing cells, FRET antagonist read-out; inhibition, % at 6.6 µM; actives 1.8% (n = 330,000); AID 485270; in the data active means inhibition mostly above about 38%, no sharp cut-off; inactive means mostly below about 40%;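 further: 0% = agonist challenge alone and 100% = reference antagonist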
# Target sequence (O43613 whole entry, looked up): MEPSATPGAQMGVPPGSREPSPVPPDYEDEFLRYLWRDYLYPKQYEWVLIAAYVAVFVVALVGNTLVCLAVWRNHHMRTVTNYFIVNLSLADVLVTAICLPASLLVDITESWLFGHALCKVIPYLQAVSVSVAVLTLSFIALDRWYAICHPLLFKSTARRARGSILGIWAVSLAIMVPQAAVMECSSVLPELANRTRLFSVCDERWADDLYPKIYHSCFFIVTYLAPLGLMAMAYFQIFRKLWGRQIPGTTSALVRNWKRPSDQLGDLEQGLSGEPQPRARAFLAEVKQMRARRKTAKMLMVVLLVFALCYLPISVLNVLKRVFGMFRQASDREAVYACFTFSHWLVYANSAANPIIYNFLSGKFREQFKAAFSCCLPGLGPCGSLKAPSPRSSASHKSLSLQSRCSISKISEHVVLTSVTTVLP
# OX1R antag-2: blocks the human orexin 1 receptor; actives 0.43% (n = 330,000); inhibition, % at 5 µM; O43613; AID 434989; CHO/OX1R cells, Fluo-8 calcium fluorescence, orexin A;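 active means inhibition above its plate's threshold, mean inhibition of all tested compounds on the plate plus 3 SD, cut at about 37% in these data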;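 further: 0% = orexin A challenge wells and 100% = SB-334867-A antagonist wells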
# GalR3 conf: confirmation of human galanin receptor 3 antagonists; shares compounds with GalR3 antagonist; HEK293 GalR3 CNG cAMP biosensor, membrane potential fluorescence; galR3 fused to GalR1 carboxy tail; challenged with forskolin and galanin at EC90; inhibition, % at 3 µM; actives 59% (n = 1,600); AID 652245;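 active means inhibition above the primary screen's cutoff, the mean inhibition of all screened compounds plus 3 SD, cut at about 13% in these data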;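 further: 0% = forskolin plus galanin and 100% = forskolin alone with DMSO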
# CNG parental: parental cell agonism counter-screen for GalR3 antagonists | shares compounds with GalR3 antagonist | HEK293-CNG parental cells, cAMP membrane potential fluorescence; normalised: DMSO wells 0%, forskolin wells 100% | activation, % at 3 µM | actives 10% (n = 1,600); in the data active means activation above about 1.3%
# An asterisk follows results filed as active; x = not tested or not shown. The list is not random: actives were taken first. Their share in the collection is about 3.1%.
SMILES,GPR7 antag,GalR3 antagonist,CHO parental Ca,OX1R antag-1,OX1R antag-2,GalR3 conf,CNG parental
O=[N+]([O-])c1ccc(CN2[C@H](COCc3ccccc3)C=CS2(=O)=O)cc1,x,-0.9,x,x,x,x,x
COc1ccc(-c2cc(NC(=O)Cc3c[nH]c4ccccc34)ccc2Nc2cccnc2)cc1F,x,-4.7,x,x,x,x,x
O=C(CSc1nnc(-c2cccnc2)s1)Nc1ccnc2ccccc12,1.4,90.5*,26.9,21.9,26.2,118.7*,0.0
O=C(NC1CCCCCCC1)c1cc(COc2ccc3ncccc3c2)on1,-2.8,67.8*,x,x,x,91.8*,0.5
CC(=O)N1CCN(c2ccc(N3CCN(C(C)=O)[C@@H](C)C3)c(C)c2)[C@@H](C)C1,x,-6.2,x,x,x,x,x
O=C(NCCCCC(NC(=O)c1ccccc1)C(=O)O)OCc1ccccc1 (stereo not drawn),x,-7.1,x,x,x,x,x
O=C(NCCN1CCOCC1)C1CCN(c2ncnc3c2sc2cccc(F)c23)CC1,-9.3,15.2*,1.8,9.5,-6.7,2.4,0.1
N#Cc1cc(-c2ccccc2)oc1NC(=O)c1ccco1,0.0,29.3*,-9.4,19.8,-25.6,15.6*,0.3
Cc1cc(C(=O)N/N=C(\CCC(=O)O)c2cccs2)c2ccccc2n1,-0.6,17.0*,-4.1,16.9,-5.2,-5.2,0.7
COCCn1c(=N)c(C(=O)NCCc2ccccc2)cc2c(=O)n3cccc(C)c3nc21,-1.3,1.0,-23.7,42.9,-14.6,x,x
COc1ccccc1N1C(=O)S/C(=C\c2cc(C)n(C)c2C)C1=O,-3.6,18.7*,-2.6,9.8,-9.0,0.7,0.2
COC1C(O)CCC2(CO2)C1C1(C)OC1CC=C(C)C (stereo not drawn),x,-1.0,x,x,x,x,x
COc1cc(C2c3c(-c4cc(Cl)c(C)cc4O)n[nH]c3C(=O)N2Cc2cccnc2)ccc1O (stereo not drawn),-1.3,33.0*,-7.4,0.9,-18.8,23.7*,0.3
Cc1ccc2c(c1)C(=O)C(=O)N2CC(=O)Nc1ccccc1NC(=O)c1ccccn1,7.2,20.4*,-9.0,25.2,-21.2,4.7,0.7
Cc1cc(F)ccc1N1CCC(N2CCN(C(C)C)C(CCO)C2)CC1 (stereo not drawn),6.7,17.7*,-0.2,8.1,-30.8,0.8,0.9
COC(=O)[C@]12C[C@H](CC(=O)NCCc3ccccc3OC)C(=O)N(CCC3=CCCCC3)C1=C[C@H](COCc1ccccc1)O[C@@H]2C,x,-8.4,x,x,x,x,x
Cc1cc(Br)c2nc(-c3ccc(F)cc3)c(Cc3cccc(Cl)c3)n2c1,x,-3.3,x,x,x,x,x
Cc1ccc(Nc2ccc(C(=O)O)cc2N)cc1,-6.3,15.5*,-4.0,31.3,3.4,2.7,-0.8
CC(C)N(C[C@@H]1CSCCS(=O)(=O)N1)C(C)C,x,-5.8,x,x,x,x,x
COc1cc(/C=N/S(=O)(=O)c2ccccc2)cc(OC)c1O,-12.8,14.5*,2.7,7.5,-5.3,-1.1,0.3
CC(=O)c1ccc(N2CCN(C(=S)Nc3ccc(Oc4ccccc4)cc3)CC2)cc1,23.7*,81.9*,45.5*,52.0,52.1*,96.6*,-1.2
CCOc1ccc(CNC(=O)c2ccc3nc(N4CCOCC4)sc3c2)cc1,8.7,4.2,-7.7,7.3,-19.5,x,x
CCN(CC)S(=O)(=O)c1ccc(NC(=O)c2ccc(CN3CCOCC3)cc2)cc1,14.9,101.4*,6.2,24.0,-4.6,106.3*,-0.7
Cc1ccc(NC(=O)OCc2ccccc2S(C)=O)cc1 (stereo not drawn),0.0,14.6*,-5.1,15.9,-23.9,28.9*,-0.3
C/C=C/C(=O)Nc1cccc(C2=NOC3(C2)C[C@@H](C(N)=O)N(C(=O)c2cc([N+](=O)[O-])cc([N+](=O)[O-])c2C)C3)c1 (stereo partly drawn),x,13.4*,3.6,22.3,-3.7,1.2,0.2
SMILES,GPR7 antag,GalR3 antagonist,CHO parental Ca,OX1R antag-1,OX1R antag-2,GalR3 conf,CNG parental
O=C(Nc1ccc(Oc2ccccc2)cc1)c1csc([C@H]2C[C@H](O)[C@@H](CO)O2)n1,x,83.8*,x,x,x,109.4*,-0.9
O=C(C(=Cc1ccccc1)CN1CCCCC1)c1ccccc1,x,-6.9,x,x,x,x,x
c1ccc(Cc2cnc(N3CCN(Cc4cccc(-c5ccsc5)n4)CC3)nc2)cc1,x,-8.1,x,x,x,x,x
O=C(NCC(=O)N1CCN(c2ccccc2)CC1)c1ccc(Cl)cc1,8.0,13.7*,-16.0,6.8,-15.9,0.7,-0.2
Cc1ccc(F)c(S(=O)(=O)NC(=O)C2(C)CCN2C(=O)C/C=C/c2ccccc2)c1 (stereo not drawn),x,-0.1,x,x,x,x,x
COCCCn1c(=O)c2sccc2n2c(CCCC(=O)NCC3CCCO3)nnc12 (stereo not drawn),-2.9,13.7*,-6.1,13.1,4.7,9.4,0.1
CCn1nc(C)c(CNC(=O)c2ccc(OC3CCN(Cc4ccccn4)CC3)cc2)c1C,2.2,97.2*,x,x,x,103.2*,-0.4
Cc1cc(C)c(CN2CCN(C(=O)Cn3cnc4c(OCc5ccccc5)ncnc43)CC2)c(C)c1,x,98.2*,-13.0,12.0,-9.5,106.0*,-0.7
CC(C)c1csc(CN2CCC(CO)(Cc3cccc(F)c3)CC2)n1,5.3,13.3*,-7.8,35.6,-28.9,-2.0,0.1
COC(=O)[C@]12CCCCC=C1N(Cc1cccc3ccccc13)C(=O)[C@H](CC(=O)N1CCSCC1)C2,x,-5.2,x,x,x,x,x
CCCCN(C)C(=O)c1cc2cc([N+](=O)[O-])cc(OC)c2oc1=O,-5.8,21.6*,-6.0,53.5,-22.5,2.2,0.2
CCCCCC(=O)N1C[C@@H](O)[C@H](n2cc(C3CC3)nn2)C[C@@H]1c1ccc(C)cc1,x,-5.6,x,x,x,x,x
O=C(NC1CCN(Cc2ccccc2)CC1)c1ccc2c(c1)[nH]c(=O)n2Cc1ccc(F)cc1,1.3,54.6*,-21.7,7.7,-38.5,59.4*,0.6
Cc1ccc(S(=O)(=O)NCc2ccncc2)cc1,-4.6,22.5*,21.4,30.4,17.2,74.0*,-0.3
O=C(NCC1CCCO1)c1ccc(NS(=O)(=O)c2cccc([N+](=O)[O-])c2)cc1 (stereo not drawn),13.7,3.1,-1.5,27.5,-5.9,x,x
CC(C)CCn1c(N2CCc3ccccc3C2)nc2c1c(=O)[nH]c(=O)n2C,-10.2,14.9*,-14.1,3.3,-32.4,-1.3,0.4
CC(C)SCCCOc1ccc(C(C)(C)C)cc1,-3.0,x,-4.2,22.4,0.9,3.7,-0.3
CCOC(=O)/C(C#N)=C/c1cn(CCC(=O)O)nc1-c1ccc(OC)cc1,-1.7,13.8*,18.4,23.3,-4.3,6.9,0.1
CCOC(=O)Cc1csc(NC(=O)c2cc(=O)c3ccccc3o2)n1,-9.0,91.8*,-3.5,34.3,-2.5,89.9*,0.2
CC(=O)c1ccc(NC(=O)COC(=O)CCN2C(=O)c3cccc([N+](=O)[O-])c3C2=O)cc1,-1.8,-6.0,-6.9,7.8,-30.4,x,x
